Publication PMC3946992 (Journal of molecular biology, 2013)
Numbering of substitutions follows the chain as printed.

Assays:
Test in all cases: isothermal titration calorimetry
Type in all cases: binding
p48 [1] = target: T1, p48 (Homo sapiens, UniProt P49642)
T1 sequence (P49642 1-420): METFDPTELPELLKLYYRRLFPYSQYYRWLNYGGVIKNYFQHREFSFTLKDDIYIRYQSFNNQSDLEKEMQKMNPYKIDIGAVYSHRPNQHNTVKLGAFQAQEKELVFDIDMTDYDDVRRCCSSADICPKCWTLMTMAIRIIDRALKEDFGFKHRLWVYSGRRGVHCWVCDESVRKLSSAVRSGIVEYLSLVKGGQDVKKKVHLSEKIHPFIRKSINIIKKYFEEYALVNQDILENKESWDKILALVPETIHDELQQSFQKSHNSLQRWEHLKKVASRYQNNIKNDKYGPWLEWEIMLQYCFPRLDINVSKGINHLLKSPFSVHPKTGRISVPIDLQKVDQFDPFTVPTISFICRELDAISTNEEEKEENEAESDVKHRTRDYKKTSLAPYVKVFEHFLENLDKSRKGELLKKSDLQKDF
Procedure, shortened: (§1)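 Recombinant human p48 (full length, site-directed point mutants, or residues 1–408 lacking 360–379) is His-tagged in E. coli BL21(DE3), tag-cleaved with H3C protease, then purified by nickel, heparin and S200 chromatography. Protein at 20–30 μM is put in 20 mM HEPES pH 7.2, 100 mM NaCl with 3-fold molar excess MnCl2 and titrated with 400 μM UTP (1 initial plus 28 injections). Kd comes from a single-site nonlinear least-squares fit, ± standard deviation.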

p48 [2] = target: T2, p48 (Homo sapiens, UniProt P49642, D109N)
T2 sequence (P49642 1-420 D109N): T1 sequence (P49642 1-420) with D109N
Procedure, shortened: as §1

p48 [3] = target: T3, p48 (Homo sapiens, UniProt P49642, D111N)
T3 sequence (P49642 1-420 D111N): T1 sequence (P49642 1-420) with D111N
Procedure, shortened: as §1

p48 [4] = target: T4, p48 (Homo sapiens, UniProt P49642, D306N)
T4 sequence (P49642 1-420 D306N): T1 sequence (P49642 1-420) with D306N
Procedure, shortened: as §1

p48ΔL = target: T5, p48ΔL (Homo sapiens, UniProt P49642, DEL360-379)
T5 sequence (P49642 with tags, fused parts or gaps DEL360-379): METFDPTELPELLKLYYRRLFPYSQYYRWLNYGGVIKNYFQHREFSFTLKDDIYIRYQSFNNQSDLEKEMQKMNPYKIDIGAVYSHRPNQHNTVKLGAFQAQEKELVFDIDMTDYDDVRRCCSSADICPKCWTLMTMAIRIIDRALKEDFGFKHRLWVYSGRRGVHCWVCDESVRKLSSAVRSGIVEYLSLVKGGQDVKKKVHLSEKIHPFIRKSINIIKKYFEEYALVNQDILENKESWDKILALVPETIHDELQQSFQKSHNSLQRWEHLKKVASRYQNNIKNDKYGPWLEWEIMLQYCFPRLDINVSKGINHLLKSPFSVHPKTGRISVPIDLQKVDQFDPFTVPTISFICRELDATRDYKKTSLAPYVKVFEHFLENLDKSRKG
Procedure, shortened: as §1

p48/p58 = target: T6, p48/p58 (Homo sapiens, UniProt P49642)
T6 sequence (P49642 1-420): T1 sequence (P49642 1-420)
T6 sequence (P49643 1-509 partner): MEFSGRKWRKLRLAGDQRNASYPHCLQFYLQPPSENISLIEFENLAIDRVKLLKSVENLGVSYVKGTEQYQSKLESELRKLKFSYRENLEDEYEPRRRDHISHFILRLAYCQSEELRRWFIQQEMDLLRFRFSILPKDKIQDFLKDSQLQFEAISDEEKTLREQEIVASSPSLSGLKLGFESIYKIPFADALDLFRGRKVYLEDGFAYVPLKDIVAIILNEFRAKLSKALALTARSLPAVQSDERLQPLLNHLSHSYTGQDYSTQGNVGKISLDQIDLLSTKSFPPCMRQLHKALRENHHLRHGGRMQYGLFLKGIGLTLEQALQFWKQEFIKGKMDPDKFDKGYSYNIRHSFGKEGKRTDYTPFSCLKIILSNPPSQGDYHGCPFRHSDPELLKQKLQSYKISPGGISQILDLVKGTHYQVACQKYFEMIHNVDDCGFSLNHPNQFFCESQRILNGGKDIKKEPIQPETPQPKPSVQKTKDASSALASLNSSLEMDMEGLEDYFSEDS
Procedure, shortened: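 Recombinant human p48/p58 primase heterodimer is exchanged into 20 mM HEPES pH 7.2, 100 mM NaCl. Protein at 20–30 μM, pre-mixed with 3-fold molar excess MnCl2, is titrated by ITC with 400 μM nucleotide (UTP) in an initial injection plus 28 further injections. Kd comes from fitting a single-site binding model by nonlinear least squares, ± standard deviation.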

p48 [5] = target: T7, p48 (Homo sapiens, UniProt P49642, H315A)
T7 sequence (P49642 1-420 H315A): T1 sequence (P49642 1-420) with H315A
Procedure, shortened: as §1

p48 [6] = target: T8, p48 (Homo sapiens, UniProt P49642, K318A)
T8 sequence (P49642 1-420 K318A): T1 sequence (P49642 1-420) with K318A
Procedure, shortened: as §1

## Nc1ncnc2c1ncn2[C@@H]1O[C@H](COP(=O)(O)OP(=O)(O)OP(=O)(O)O)[C@@H](O)[C@H]1O [ATP]
p48 [1]
  Kd: 13 µM

## Nc1ccn([C@@H]2O[C@H](COP(=O)(O)OP(=O)(O)OP(=O)(O)O)[C@@H](O)[C@H]2O)c(=O)n1 [CTP]
p48 [1]
  Kd: 15 µM

## Nc1nc2c(ncn2[C@@H]2O[C@H](COP(=O)(O)OP(=O)(O)OP(=O)(O)O)[C@@H](O)[C@H]2O)c(=O)[nH]1 [GTP]
p48 [1]
  Kd: 13 µM

## O=c1ccn([C@@H]2O[C@H](COP(=O)(O)OP(=O)(O)OP(=O)(O)O)[C@@H](O)[C@H]2O)c(=O)[nH]1 [UTP]
p48 [2]
  Kd: 74 µM
p48 [3]
  Kd: 54 µM
p48 [4]
  Kd: 48 µM
p48 [1]
  Kd: 11 µM
p48ΔL
  Kd: 12.5 ± 0.72 µM
p48/p58
  Kd: 20 µM
p48 [5]
  Kd: 22 µM
p48 [6]
  Kd: 49 µM
